In ChEMBL document CHEMBL1125375, “Synthesis and structure-activity relationships of acyclic omega chain conjugated diene analogues of enisoprost” (1992) one finds Ratio and ED50 data, which are given here for 12 compounds.

Assay [1] can be described thus: Selectivity ratio was evaluated by the quotient of diarrheal ED50 value divided by antisecretory ED50 x 10 E-3. It counts as functional. Put shortly:
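Quotient of diarrheal ED50 (male rats, oral graded doses, all-or-none diarrhea over 8 h) over antisecretory ED50 (Pavlov pouch beagles, intrapouch dosing, percent reduction of food-stimulated 4-h total acid output). Antisecretory ED50 from linear regression of dose-response, 3–6 doses and 2–4 dogs per dose.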

For a further assay, the system named is Rattus norvegicus. Description: Compound was evaluated for diarrheagenic side effects in adult male rats by intragastric administration. In kind it is functional. The following applies: po. Put shortly: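 Adult Charles River male rats, 210–230 g, individually housed, fasted 24 h with water ad libitum. Logarithmically graded prostaglandin doses given orally (N = 6–12). Diarrhea scored all-or-none for 8 h after dosing.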

The test system of assay [2] is Canis familiaris. Description: Gastric antisecretory activity in food stimulated pavlov dogs by intrapouch administration. In kind it is functional. The following applies: Canis lupus familiaris. Put shortly: (§1)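 Adult female beagles (6–11 kg) with innervated Pavlov gastric pouches, food-deprived 14 h with water. After 30 min basal collection, prostaglandin in buffer-ethanol vehicle given into pouch via Thomas cannula; 30 min later pouch emptied and secretion stimulated by feeding canned dog food. Juice collected at 30-min intervals over 4 h; total acid output = volume × acidity. Percent reduction from control over 4 h.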

For assay [3], the system named is Canis familiaris. Description: Gastric antisecretory activity in food stimulated pavlov dogs by intrapouch administration; Inactive at 3.0 ug/Kg. It counts as functional, organism-based. The following applies: Canis lupus familiaris. Put shortly:
as §1

Active and inactive are the calls of the source. The rule behind the calls is not given here. A value given as a limit tells only on which side of the number the result lay.

On to `C=C/C(C)=C/[C@](C)(O)C/C=C/[C@H]1[C@H](O)CC(=O)[C@@H]1CC/C=C\CCC(=O)OC`, for which, in assay [1], the Ratio was 1.4. In addition, the ED50 in the assay with Rattus norvegicus was found to be 1030 µg/kg; in the assay with Canis familiaris [2], 0.71 µg/kg.
The corresponding values for `C=C(C)/C=C/[C@](C)(O)C/C=C/[C@H]1[C@H](O)CC(=O)[C@@H]1CC/C=C\CCC(=O)OC` are 210, 420 µg/kg and 0.002 µg/kg.
On to `C/C=C/C=C/[C@](C)(O)C/C=C/[C@H]1[C@H](O)CC(=O)[C@@H]1CC/C=C\CCC(=O)OC`, for which the Ratio in assay [1] turned out to be 8. Further, the ED50 amounted to 250 µg/kg with Rattus norvegicus and 0.03 µg/kg in the assay with Canis familiaris [2].
For `C/C=C(C)\C=C\[C@](C)(O)C/C=C/[C@H]1[C@H](O)CC(=O)[C@@H]1CC/C=C\CCC(=O)OC`, in that order: 76, 1230 µg/kg and 0.016 µg/kg.
The corresponding values for `COC(=O)CC/C=C\CC[C@H]1C(=O)C[C@@H](O)[C@@H]1/C=C/C[C@@](C)(O)/C=C/C=C(C)C` are over 53, over 3160 µg/kg and 0.06 µg/kg.
The corresponding values for `COC(=O)CC/C=C\CC[C@H]1C(=O)C[C@@H](O)[C@@H]1/C=C/C[C@@](C)(O)/C=C/C1=CCCC1` are over 158, over 3160 µg/kg and 0.02 µg/kg.
For `CCCCC(C)(O)C/C=C/[C@H]1[C@H](O)CC(=O)[C@@H]1CC/C=C\CCC(=O)OC` (stereo not given in full) [ENISOPROST], the Ratio in assay [1] came to 2. Further, the results for the ED50 with Rattus norvegicus and with Canis familiaris [2] were 49 µg/kg and 0.023 µg/kg, respectively.
In the case of `C/C=C(C)/C=C/[C@](C)(O)C/C=C/[C@H]1[C@H](O)CC(=O)[C@@H]1CC/C=C\CCC(=O)OC`, the Ratio in assay [1] worked out at 62. Also, the ED50 came out at 185 µg/kg with Rattus norvegicus and 0.003 µg/kg in the assay with Canis familiaris [2].
Regarding `C=C/C=C(\C)[C@](C)(O)C/C=C/[C@H]1[C@H](O)CC(=O)[C@@H]1CC/C=C\CCC(=O)OC`, the ED50 in the assay with Rattus norvegicus is over 3160 µg/kg. Further, the ED50 entry in the assay with Canis familiaris [3] is “inactive”.
Turning to `C/C=C\C=C\[C@](C)(O)C/C=C/[C@H]1[C@H](O)CC(=O)[C@@H]1CC/C=C\CCC(=O)OC`, the Ratio in assay [1] was 34. In addition, the figures for the ED50 with Rattus norvegicus and with Canis familiaris [2] were 306 µg/kg and 0.009 µg/kg, respectively.
The corresponding values for `COC(=O)CC/C=C\CC[C@H]1C(=O)C[C@@H](O)[C@@H]1/C=C/C[C@@](C)(O)/C=C/C(C)=C(C)C` are over 53, over 3160 µg/kg and 0.06 µg/kg.
For `C=C/C=C/[C@](C)(O)C/C=C/[C@H]1[C@H](O)CC(=O)[C@@H]1CC/C=C\CCC(=O)OC`, in that order: 35, 243 µg/kg and 0.007 µg/kg.
